According to ChEMBL document CHEMBL1148028, “Design and synthesis of urea and thiourea derivatives and their inhibitory activities on lipopolysaccharide-induced NO production” (Bioorg Med Chem Lett, 2007):
Calls of active or inactive are those of the source. The rule behind the calls is not given here.

What follows are molecules tested on RAW (assay: Inhibition of LPS-induced NO production in RAW 264.7 cells at 0.1 uM after 20 hrs). Conditions: Mus musculus.
Format: functional

SMILES | inhibition at 0.1 µM
N=C(N)NN [PIMAGEDINE] | 85%

The molecules below were run on RAW (assay: Inhibition of LPS-induced NO production in RAW 264.7 cells at 5 uM after 20 hrs). Conditions: Mus musculus.
Format: functional, cell-based
Outline: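 Cells plated in 10% FBS–DMEM for 24 h, then given 1% FBS medium with LPS (1 µg/mL) plus compound for 20 h. Accumulated nitrite assayed by Griess reaction (10 min, room temp), absorbance 570 nm, quantified by sodium nitrite calibration. Percent inhibition relative to LPS-only control, n = 3.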

SMILES | IC50 | inhibition at 5 µM
O=C(O)CNC(=S)Nc1ccc(OCCn2c3ccccc3c3ccccc32)cc1 | 0.153 µM | 87%
O=C(Nc1ccccc1)Nc1ccc(OCCn2c3ccccc3c3ccccc32)cc1 |  | 28%
CC(C)NC(=O)Nc1ccc(OCCn2c3ccccc3c3ccccc32)cc1 |  | 15%
NC(=O)Nc1ccc(OCCn2c3ccccc3c3ccccc32)cc1 |  | 24%
CCOC(=O)CNC(=S)Nc1ccc(OCCn2c3ccccc3c3ccccc32)cc1 |  | 41%
CCCNC(=O)Nc1ccc(OCCn2c3ccccc3c3ccccc32)cc1 |  | 14%
CCNC(=O)Nc1ccc(OCCn2c3ccccc3c3ccccc32)cc1 |  | 30%
CCN(C(N)=S)c1ccc(OCCn2c3ccccc3c3ccccc32)cc1 |  | 33%
CCNC(=S)Nc1ccc(OCCn2c3ccccc3c3ccccc32)cc1 | 0.901 µM | 90%
O=C(O)CNC(=O)Nc1ccc(OCCn2c3ccccc3c3ccccc32)cc1 |  | 43%
NC(=S)Nc1ccc(OCCn2c3ccccc3c3ccccc32)cc1 | 5.31 µM | 55%
CNC(=S)Nc1ccc(OCCn2c3ccccc3c3ccccc32)cc1 | 0.73 µM | 80%
CN(C(N)=O)c1ccc(OCCn2c3ccccc3c3ccccc32)cc1 |  | 8%
CCN(C(N)=O)c1ccc(OCCn2c3ccccc3c3ccccc32)cc1 |  | 25%
NC(=S)N(CC1CC1)c1ccc(OCCn2c3ccccc3c3ccccc32)cc1 |  | 34%
CCOC(=O)CNC(=O)Nc1ccc(OCCn2c3ccccc3c3ccccc32)cc1 |  | 38%
NC(=O)N(CC1CC1)c1ccc(OCCn2c3ccccc3c3ccccc32)cc1 | 3.12 µM | 61%

These molecules were tested on RAW (assay: Inhibition of iNOS mRna expression in LPS-stimulated mouse RAW 264.7 cells at 10 uM after 6 hrs by RT-PCR analysis). Conditions: not given.
Format: functional, cell-based
Outline: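 Cells (1.8 × 10⁶ per 60-mm dish) stimulated with LPS (1 µg/mL) with or without compound for 6 h, washed twice with PBS. Total RNA extracted with Trizol; iNOS and β-actin mRNA assessed by RT-PCR.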

SMILES | Activity
CNC(=S)Nc1ccc(OCCn2c3ccccc3c3ccccc32)cc1 | Active

Each molecule was assayed on RAW (assay: Inhibition of iNOS protein expression in LPS-stimulated mouse RAW 264.7 cells at 10 uM after 20 hrs by Western blot analysis). Conditions: not given.
Format: functional, cell-based
Outline: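 Cells (1.5 × 10⁶ per 60-mm dish) given LPS (1 µg/mL) with or without compound for 20 h, then lysed. 20 µg lysate protein run on 8% SDS-PAGE, blotted to PVDF, probed for mouse iNOS and actin, ECL detection. iNOS band density normalized to actin; means ± SD of three densitometric analyses.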

SMILES | Activity
CNC(=S)Nc1ccc(OCCn2c3ccccc3c3ccccc32)cc1 | Active
